Data set [1] can be described thus: In vitro stability in rat plasma. It counts as in vitro ADME. Conditions: 60 minutes incubation with rat plasma. In a few lines: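 Rat plasma was separated by centrifugation and diluted with pH 7.4 phosphate buffer to 80% final. Test compound (20 µM final) was incubated at 37°C for 60 min with agitation, then quenched with MeOH plus CH3CN. Analysis was by HPLC-UV at 254 nm, with acetonitrile–water gradient, mobile phase pH 7.0 (NH4OH) and methyl biphenyl-4-carboxylate internal standard (20 µM). Three independent experiments in duplicate.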

In data set [2] the test system is diabetic rats (Rattus norvegicus). In words: Blood glucose after a single dose in diabetes model induced by STZ. It counts as in vivo. Conditions: for Blood glucose after single dose / Hypoglycemic activity (in words) / Blood glucose before single dose: STZ diabetic rats; for Blood glucose after single dose / Hypoglycemic activity (in words): 20 mg·kg−1 ip, single dose; for Blood glucose before single dose: value before treatment (time control). The essentials:
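Diabetes was induced in rats by single iv STZ (60 mg·kg−1 in citrate buffer, pH 4.5). After 4 weeks, male Wistar rats (180–220 g) with glycemia >300 mg/dL were used. Groups were non-diabetic, diabetic plus DMSO vehicle, and diabetic plus test compound (single 20 mg·kg−1 ip dose). Plasma glucose was read by glucometer at 0, 30, 60, 120 and 180 min. n=7/group; mean ± SEM; Student's t-test versus time control.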

The test system is the same in data set [3]. In words: Mechanical allodynia. It counts as in vivo. Conditions: STZ diabetic rats. In a few lines:
(§1)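 Male Wistar rats (180–220 g) were made diabetic by single iv STZ 60 mg·kg−1 (glycemia >300 mg/dL). Thermal hyperalgesia was scored as paw withdrawal latency to radiant heat on the hind paw (plantar meter). Mechanical allodynia was scored as paw withdrawal threshold to pressure (digital analgesiometer). Readings were taken before and 4 weeks after induction, then 3 and 7 days into daily test compound 50 mg·kg−1 ip (DMSO vehicle). n=5/group; mean ± SEM; two-way ANOVA.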

Data set [4] has the same test system. In words: Blood glucose during 7 days' treatment of STZ diabetic rats. It counts as in vivo. Conditions: 50 mg/kg once a day for 7 days. In a few lines: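 Male Wistar rats (180–220 g) were made diabetic by single iv STZ (60 mg·kg−1, citrate buffer pH 4.5); after 4 weeks, those with glycemia >300 mg/dL were used. They received test compound 50 mg·kg−1 ip once daily for 7 days, with DMSO as vehicle. Plasma glucose was measured before treatment and on days 3 and 7.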

For data set [5] the test system is unchanged. In words: Thermal hyperalgesia. It is filed as in vivo. Conditions: STZ diabetic rats. The essentials: as §1
The nature of data set [6]: In vitro chemical stability in buffer at pH 2.0 and pH 7.4. It is filed as physicochemical. Conditions: pH 2.0, 20 µM, 37°C. In a few lines: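 DMSO stocks (5–10 mM) were diluted into pH 2 buffer (0.2 M KCl/0.2 M HCl) or pH 7.4 dibasic phosphate buffer, giving 20 µM test compound. Samples were held in a 37°C water bath with vigorous stirring for 0, 30, 60 and 120 min. Acid samples were then neutralised with pH 8.4 phosphate buffer. % remaining = peak area at each time / area at 0 min × 100. At least two experiments in triplicate.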

Data set [7] deals with T1, PPARγ (Homo sapiens, UniProt P37231).
T1 sequence (P37231 1-505): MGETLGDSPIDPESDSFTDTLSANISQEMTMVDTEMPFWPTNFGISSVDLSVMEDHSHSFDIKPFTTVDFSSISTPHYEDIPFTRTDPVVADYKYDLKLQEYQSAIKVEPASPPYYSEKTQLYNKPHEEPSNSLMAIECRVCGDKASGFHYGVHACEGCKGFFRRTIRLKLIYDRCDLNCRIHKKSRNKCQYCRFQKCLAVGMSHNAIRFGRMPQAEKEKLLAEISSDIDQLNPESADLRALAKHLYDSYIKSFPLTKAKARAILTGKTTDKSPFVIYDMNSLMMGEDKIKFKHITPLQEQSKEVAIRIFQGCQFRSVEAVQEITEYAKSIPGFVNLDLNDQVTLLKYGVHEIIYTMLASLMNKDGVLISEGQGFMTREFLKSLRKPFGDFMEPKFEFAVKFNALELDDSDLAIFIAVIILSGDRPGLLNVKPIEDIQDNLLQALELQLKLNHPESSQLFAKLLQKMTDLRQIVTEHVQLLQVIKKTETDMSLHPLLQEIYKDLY
Conditions: cited from earlier work.

Data set [8] has as its system diabetic neuropathic pain model induced by STZ in rats. Conditions: cited from earlier work.
Data set [9] concerns the target T1, PPARγ. In words: PPARγ binding assay performed by CEREP. Conditions: single concentration 30 µM, rosiglitazone as positive control.

Entries after “also recorded” stand apart in the source; their conditions may differ.

Consider `COc1ccc(S(=O)(=O)N/N=C/c2cccc(C(=O)O)c2)cc1OC` [Compound 4, (E)-3-((2-(3,4-dimethoxyphenylsulfonyl) hydrazono)methyl)benzoic acid], for which the “Plasma stability (in words)” value in data set [1] is reported as “very stable”.
Turning to `COC(=O)c1cccc(/C=N/N(C)S(=O)(=O)c2ccc(OC)c(OC)c2)c1` [Compound 5, (E)-methyl 3-((2-(3,4-dimethoxyphenylsulfonyl)-2-methylhydrazono)methyl)benzoate], in [2] (dosing vehicle DMSO), the “Solubility in DMSO” value is given as “partially insoluble in DMSO”. Further, the “Plasma stability (in words)” value in [1] is “very stable”.
Consider `COC(=O)c1ccc(/C=N/N(C)S(=O)(=O)c2ccc(OC)c(OC)c2)cc1` [Compound 6, (E)-methyl 4-((2-(3,4-dimethoxyphenylsulfonyl)-2-methylhydrazono)methyl)benzoate], for which, in data set [2], the “Blood glucose after single dose” value was 255.3 ± 42.2 mg/dL, the “Hypoglycemic activity (in words)” value is “showed hypoglycemic activity” and the “Blood glucose before single dose” value amounted to 397.1 ± 38.2 mg/dL. The “Plasma stability (in words)” value in data set [1] was “unstable”.
Consider `COC(=O)c1ccc(/C=N/NS(=O)(=O)c2ccc(OC)c(OC)c2)cc1` [Compound 7, (E)-methyl 4-((2-(3,4-dimethoxyphenylsulfonyl)hydrazono)methyl)benzoate], for which, in data set [3] (50 mg·kg−1 ip, long-term administration), the “Paw withdrawal threshold (PWT), after treatment” value is 36.7 ± 0.9 g. Also, the “Paw withdrawal threshold (PWT), before treatment” value in [3] (four weeks after induction) stood at 24.0 ± 1.4 g. In addition, the “Hypoglycemic activity (in words)” value in data set [4] was “promoted hypoglycemic activity only after 7 days of treatment”. In addition, in [2], the “Blood glucose after single dose” value was 182.2 ± 22.7 mg/dL, the “Hypoglycemic activity (in words)” value is given as “showed hypoglycemic activity” and the “Blood glucose before single dose” value turned out to be 384.0 ± 41.9 mg/dL. Also, in [5] (50 mg·kg−1 ip), the “Paw withdrawal latency (PWL), after 3 days of treatment” value was found to be 12.2 ± 0.9 s and the “Paw withdrawal latency (PWL), after 7 days of treatment” value is 13.3 ± 0.2 s. Moreover, in data set [5] (four weeks after induction), the “Paw withdrawal latency (PWL), before treatment” value is 8.5 ± 0.2 s. Moreover, the “Effect on diabetic neuropathic pain (in words)” value in data set [5] (long-term administration, 50 mg·kg−1 ip) is “reduced diabetic neuropathic pain”. Also, the “Plasma stability (in words)” value in data set [1] is given as “unstable”.
On to `COc1ccc(S(=O)(=O)N/N=C/c2ccc(C#N)cc2)cc1OC` [Compound 8, (E)-N′-(4-cyanobenzylidene)-3,4-dimethoxybenzenesulfonohydrazide], for which, in [6], the Chemical stability result is recorded as “unstable”. In addition, the “Plasma stability (in words)” value in [1] is “unstable”.
On to `COc1ccc(S(=O)(=O)N(C)/N=C/c2ccc(C#N)cc2)cc1OC` [Compound 9, (E)-N′-(4-cyanobenzylidene)-3,4-dimethoxy-N-methylbenzene-sulfonohydrazide], for which, in data set [7], the “PPARγ activity as described earlier” value is “partial agonist of PPARγ”. For the same molecule, in data set [2], the “Hypoglycemic activity (in words)” value is listed as “did not reduce hyperglycemia”. Besides, the “Plasma stability (in words)” value in data set [1] is “very stable; also recorded: high chemical and plasma stability”. In [8] (50 mg/kg for 7 days, vehicle 410.0±58.0 mg/dL), the “Glucose levels after 7 days” value was 242.4 ± 55.3 mg/dL. Also, in data set [8] (diabetic neuropathic pain model induced by STZ in rats), the Antinociceptive activity result was “antinociceptive agent”.
`COc1ccc(S(=O)(=O)N/N=C/c2ccc(C(=O)O)cc2)cc1OC` [Compound 10, (E)-4-((2-(3,4-dimethoxyphenylsulfonyl) hydrazono)methyl)benzoic acid]: the “Inhibition of control specific binding to PPARγ” value in data set [9] is given as “unable to bind to PPARγ”.

The values above are taken from publication PMC5024769 (Drug Design, Development and Therapy, 2016).
